According to ChEMBL document CHEMBL1127039, “Nonpeptide angiotensin II antagonists derived from 4H-1,2,4-triazoles and 3H-imidazo[1,2-b][1,2,4]triazoles” (J Med Chem, 1993):
Active and inactive are the calls of the source. The calls are words filed in the database; no cut-off is given here.

Legend:
Rattus norvegicus [1] = test: Peak inhibition of A II pressor response in conscious normotensive rats after peroral administration of 3 mg/kg of drug (4 animals treated); type: functional; conditions: route oral
Summary of the method: (§1)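 Male Sprague-Dawley rats (300–400 g) catheterized under methohexital, recovered overnight, conscious. Compound given iv (saline or NaHCO3/saline/water vehicle) or po, with food withheld for oral dosing. AII 0.1 μg/kg iv bolus given at -45, -30 and -15 min, then at 5–60 min and every 30 min afterwards. Peak percent inhibition of the AII ΔMAP response, averaged over at least two rats.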

Rattus norvegicus [2] = test: Time from onset of action until significant (i.e., >= 30%) inhibition of pressor response no longer observed (3 mg/kg peroral route); type: functional
Summary of the method: (§2)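 Same conscious-rat AII challenge protocol: AII 0.1 μg/kg iv boluses repeated after iv or po dosing, ΔMAP recorded. Duration is the time from onset until inhibition falls below 30% and stays below 30% for two further AII challenges. Averaged over at least two rats.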

Rattus norvegicus [3] = test: Peak inhibition of A II pressor response in conscious normotensive rats after peroral administration of 0.3 mg/kg of drug (2 animals treated); type: functional; conditions: route oral; summary of the method: as §1
Rattus norvegicus [4] = species: Rattus norvegicus; test: In vitro antagonistic activity by displacement of [125I]-Sar1-Ile8-A II at the rat adrenal cortical […] AT1 receptor; type: functional
Rattus norvegicus [5] = test: Peak inhibition of A II pressor response in conscious normotensive rats after intravenous administration of 0.3 mg/kg of drug (4 animals treated); type: functional; summary of the method: as §1
Rattus norvegicus [6] = test: Time from onset of action until significant (i.e., >= 30%) inhibition of pressor response no longer observed (0.3 mg/kg peroral route).; type: functional; summary of the method: as §2
Rattus norvegicus [7] = test: Time from onset of action until significant (i.e., >= 30%) inhibition of pressor response no longer observed (0.3 mg/kg intravenous route); type: functional; summary of the method: as §2
Rattus norvegicus [8] = test: Peak inhibition of A II pressor response in conscious normotensive rats after intravenous administration of 1 mg/Kg of drug (2 animals treated); type: functional; summary of the method: as §1
Rattus norvegicus [9] = test: Time from onset of action until significant (i.e., >= 30%) inhibition of pressor response no longer observed (1 mg/Kg intravenous route).; type: functional; summary of the method: as §2
[10] = molecular target: T1, Type-1 angiotensin II receptor (Oryctolagus cuniculus, UniProt P34976); test: Displacement of [125I]-Sar1-Ile8-A II at the rabbit aorta angiotensin II receptor, type 1; type: tissue-based
T1 sequence (P34976 whole entry): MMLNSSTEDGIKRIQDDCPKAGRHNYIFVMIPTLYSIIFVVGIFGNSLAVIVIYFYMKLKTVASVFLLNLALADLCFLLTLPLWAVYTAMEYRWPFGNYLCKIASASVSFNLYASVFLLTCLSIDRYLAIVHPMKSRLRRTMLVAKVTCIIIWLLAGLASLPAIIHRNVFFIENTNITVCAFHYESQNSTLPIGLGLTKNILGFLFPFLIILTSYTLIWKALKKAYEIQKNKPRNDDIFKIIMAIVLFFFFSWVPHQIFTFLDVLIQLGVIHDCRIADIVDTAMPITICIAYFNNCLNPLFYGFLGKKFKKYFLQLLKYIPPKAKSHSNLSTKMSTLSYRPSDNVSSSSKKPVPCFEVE
Summary of the method: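 Rabbit aorta membranes in 50 mM Tris-HCl pH 7.4, 5 mM MgCl2, 0.2 mg/mL bacitracin; 0.2% BSA only in original version. Nonspecific binding with 1 μM unlabeled Sar1Ile8-AII. Filtration, gamma counting. Duplicate tubes, five concentrations; IC50 from nonlinear regression of displacement curves, sometimes averaged over separate assays.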

Rattus norvegicus [11] = test: Time from onset of action until significant (i.e., >= 30%) inhibition of pressor response no longer observed (30 mg/kg peroral route).; type: functional; summary of the method: as §2
Rattus norvegicus [12] = test: Peak inhibition of A II pressor response in conscious normotensive rats after peroral administration of 30 mg/kg of drug; type: functional; conditions: route oral; summary of the method: as §1
Rattus norvegicus [13] = test: Peak inhibition of A II pressor response in conscious normotensive rats after peroral administration of 1 mg/kg of drug (2 animals treated); type: functional; conditions: route oral; summary of the method: as §1
Rattus norvegicus [14] = test: Time from onset of action until significant (i.e., >= 30%) inhibition of pressor response no longer observed (1 mg/kg peroral route); type: functional; summary of the method: as §2
Rattus norvegicus [15] = test: Peak inhibition of A II pressor response in conscious normotensive rats after intravenous administration of 0.3 mg/kg of drug (2 animals treated); type: functional; summary of the method: as §1
Rattus norvegicus [16] = test: Time from onset of action until significant (i.e., >= 30%) inhibition of pressor response no longer observed (0.3 mg/kg peroral route); Not active; type: functional, organism-based; summary of the method: as §2
Rattus norvegicus [17] = test: Peak inhibition of A II pressor response in conscious normotensive rats after peroral administration of 3 mg/kg of drug (results shown for 3 out of 4 animals); type: functional; conditions: route oral; summary of the method: as §1
Rattus norvegicus [18] = test: Peak inhibition of A II pressor response in conscious normotensive rats after intravenous administration of 1 mg/kg of drug (2 animals treated); type: functional; summary of the method: as §1
Rattus norvegicus [19] = test: Time from onset of action until significant (i.e., >= 30%) inhibition of pressor response no longer observed (1 mg/kg intravenous route).; type: functional; summary of the method: as §2
Rattus norvegicus [20] = test: Time from onset of action until significant (i.e., >= 30%) inhibition of pressor response no longer observed (1 mg/kg intravenous route); type: functional; summary of the method: as §2
Rattus norvegicus [21] = test: Time from onset of action until significant (i.e., >= 30%) inhibition of pressor response no longer observed (0.3 mg/kg peroral route)); Not active; type: functional, organism-based; summary of the method: as §2
Rattus norvegicus [22] = test: Peak inhibition of A II pressor response in conscious normotensive rats after peroral administration of 0.3 mg/kg of drug (2 animals treated); Not active; type: functional, organism-based; set-up: dose 0.3 mg/kg; summary of the method: as §1
Rattus norvegicus [23] = test: Time from onset of action until significant (i.e., >= 30%) inhibition of pressor response no longer observed (3 mg/kg intravenous route); type: functional; summary of the method: as §2
Rattus norvegicus [24] = test: Peak inhibition of A II pressor response in conscious normotensive rats after intravenous administration of 3 mg/kg of drug (2 animals treated); type: functional; summary of the method: as §1
Rattus norvegicus [25] = test: Peak inhibition of A II pressor response in conscious normotensive rats after peroral administration of 3 mg/kg of drug (3 animals treated); type: functional; conditions: route oral; summary of the method: as §1
Rattus norvegicus [26] = test: Time from onset of action until significant (i.e., >= 30%) inhibition of pressor response no longer observed (3 mg/kg intravenous route).; type: functional; summary of the method: as §2
Rattus norvegicus [27] = test: Peak inhibition of A II pressor response in conscious normotensive rats after intravenous administration of 10 mg/kg of drug (3 animals treated); type: functional; summary of the method: as §1
Rattus norvegicus [28] = test: Time from onset of action until significant (i.e., >= 30%) inhibition of pressor response no longer observed (10 mg/kg intravenous route).; type: functional; summary of the method: as §2
Rattus norvegicus [29] = test: Peak inhibition of A II pressor response in conscious normotensive rats after intravenous administration of 3 mg/kg of drug (4 animals treated); type: functional; summary of the method: as §1

## CCCCc1nc(Cl)c(CO)n1Cc1ccc(-c2ccccc2-c2nnn[nH]2)cc1 [LOSARTAN]
Rattus norvegicus [1]
  inhibition in vivo at 3 mg/kg: 94%
Rattus norvegicus [2]
  Duration: >4.5 h
Rattus norvegicus [3]
  inhibition in vivo at 0.3 mg/kg: 36%
Rattus norvegicus [4]
  IC50: 19 nM
Rattus norvegicus [5]
  inhibition in vivo at 0.3 mg/kg: 52%
Rattus norvegicus [6]
  Duration: >3.5 h
Rattus norvegicus [7]
  Duration: 5.5 h

## CCCCc1nnc([S+]([O-])Cc2ccc(Cl)cc2)n1Cc1ccc(-c2ccccc2-c2nn[nH]n2)cc1 (stereo not given)
Rattus norvegicus [8]
  Inhibition: 42%
Rattus norvegicus [9]
  Duration: 0.1 h
[10]
  IC50: 11 nM

## CCCCc1nnc(SCc2ccccc2)n1Cc1ccc(NC(=O)c2ccccc2C(=O)O)cc1
Rattus norvegicus [11]
  Duration: 0.4 h
[10]
  IC50: 15 nM
Rattus norvegicus [12]
  inhibition in vivo at 30 mg/kg: 33%

## CCCCc1nc(Cl)c(C(=O)O)n1Cc1ccc(-c2ccccc2-c2nn[nH]n2)cc1 [CARBOXYLIC ACID METABOLITE]
Rattus norvegicus [3]
  inhibition in vivo at 0.3 mg/kg: 63%
Rattus norvegicus [13]
  inhibition in vivo at 1 mg/kg: 72%
Rattus norvegicus [14]
  Duration: >7 h
Rattus norvegicus [6]
  Duration: 2.8 h
Rattus norvegicus [7]
  Duration: >29 h
Rattus norvegicus [15]
  inhibition in vivo at 0.3 mg/kg: 100%

## CCCCc1nnc(SCc2ccccc2C(=O)O)n1Cc1ccc(-c2ccccc2-c2nn[nH]n2)cc1
Rattus norvegicus [2]
  Duration: >6 h
Rattus norvegicus [16]
  Duration: inactive
Rattus norvegicus [3]
  inhibition in vivo at 0.3 mg/kg: 0%
Rattus norvegicus [17]
  inhibition in vivo at 3 mg/kg: 54%
[10]
  IC50: 1.5 nM
Rattus norvegicus [7]
  Duration: 5.5 h
Rattus norvegicus [15]
  inhibition in vivo at 0.3 mg/kg: 100%

## CCCCc1nnc(SCc2ccccc2-c2nn[nH]n2)n1Cc1ccc(-c2ccccc2-c2nn[nH]n2)cc1
Rattus norvegicus [18]
  inhibition in vivo at 1 mg/kg: 62%
Rattus norvegicus [19]
  Duration: 0.6 h
[10]
  IC50: 1.4 nM

## CCCCc1nnc(SCc2ccc(OC)cc2)n1Cc1ccc(NC(=O)c2ccccc2-c2nn[nH]n2)cc1
Rattus norvegicus [18]
  inhibition in vivo at 1 mg/kg: 70%
Rattus norvegicus [19]
  Duration: 0.2 h
[10]
  IC50: 4.1 nM

## CCCCc1nnc(SCc2ccccc2C(=O)O)n1Cc1ccc(NC(=O)c2ccccc2C(=O)O)cc1
Rattus norvegicus [18]
  inhibition in vivo at 1 mg/kg: 100%
Rattus norvegicus [20]
  Duration: 1.4 h
Rattus norvegicus [21]
  Duration: inactive
Rattus norvegicus [5]
  inhibition in vivo at 0.3 mg/kg: 74%
Rattus norvegicus [22]
  inhibition: inactive
[10]
  IC50: 3.3 nM
Rattus norvegicus [7]
  Duration: 0.9 h

## CCCCc1nnc(SCc2ccccc2C)n1Cc1ccc(NC(=O)c2ccccc2C(=O)O)cc1
Rattus norvegicus [23]
  Duration: 0.5 h
Rattus norvegicus [24]
  inhibition in vivo at 3 mg/kg: 56%
[10]
  IC50: 14 nM

## CCCCc1nnc(SCc2ccc(C)cc2)n1Cc1ccc(NC(=O)c2ccccc2C(=O)O)cc1
Rattus norvegicus [23]
  Duration: 0.1 h
Rattus norvegicus [24]
  inhibition in vivo at 3 mg/kg: 50%
[10]
  IC50: 7.6 nM

## CCCCc1nnc(SCc2ccc(Cl)cc2)n1Cc1ccc(-c2ccccc2-c2nn[nH]n2)cc1
Rattus norvegicus [25]
  inhibition in vivo at 3 mg/kg: 50%
Rattus norvegicus [2]
  Duration: 1.5 h
Rattus norvegicus [24]
  inhibition in vivo at 3 mg/kg: 62%
Rattus norvegicus [26]
  Duration: 1 h

## CCCCc1nnc(SCC(=O)OC)n1Cc1ccc(-c2ccccc2C(=O)O)cc1
Rattus norvegicus [27]
  inhibition in vivo at 10 mg/kg: 93%
Rattus norvegicus [28]
  Duration: 0.9 h
[10]
  IC50: 540 nM

## CCCCc1nnc(SCc2ccc([N+](=O)[O-])cc2)n1Cc1ccc(-c2ccccc2-c2nn[nH]n2)cc1
Rattus norvegicus [29]
  inhibition in vivo at 3 mg/kg: 65%
Rattus norvegicus [23]
  Duration: 1.4 h
[10]
  IC50: 6.6 nM

## CCCCc1nnc(SCc2ccc(C(=O)O)cc2)n1Cc1ccc(-c2ccccc2-c2nnn[nH]2)cc1
[10]
  IC50: 24 nM

## CCSc1nnc(Cc2ccccc2)n1Cc1ccc(NC(=O)c2ccccc2C(=O)O)cc1
[10]
  IC50: 1000 nM

## CCCCc1nc(Cl)c(CO)n1Cc1ccc(-c2ccccc2C(=O)O)cc1
[10]
  IC50: 230 nM

## CCCCc1nnc(SCC(=O)c2ccccc2)n1Cc1ccc(NC(=O)c2ccccc2C(=O)O)cc1
[10]
  IC50: 190 nM

## CCCCc1nnc(-c2cccnc2)n1Cc1ccc(NC(=O)c2ccccc2C(=O)O)cc1
[10]
  IC50: 1700 nM
